Assay results taken from ChEMBL document CHEMBL1155468, “Syntheses and evaluation of anticonvulsant profile and teratogenicity of novel amide derivatives of branched aliphatic carboxylic acids with 4-aminobenzensulfonamide” (J Med Chem, 2010).
Calls of active or inactive are those of the source. The rule behind the calls is not given here.

Tests used:
Mus musculus [1] = assay: Anticonvulsant activity in CF1 albino mouse assessed as inhibition of maximal electroshock-induced seizures at 30 mg/kg, ip after 0.5 hrs; format: functional, organism-based; parameters: dose 30 mg/kg
Method in brief: (§1)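 Test compounds suspended in 0.5% methylcellulose and given ip to adult male CF no. 1 albino mice (18-25 g) at 0.01 mL/g body weight before maximal electroshock challenge.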

Mus musculus [2] = assay: Anticonvulsant activity in CF1 albino mouse assessed as inhibition of maximal electroshock-induced seizures at 100 mg/kg, ip after 0.5 hrs; format: functional, organism-based; parameters: dose 100 mg/kg; method in brief: as §1
Mus musculus [3] = assay: Teratogenic effect in SWV mouse assessed as fetuses with neural tube deffects at 310 mg/kg, ip administered on morning of day 8 of gestation; format: toxicity, organism-based; parameters: dose 310 mg/kg, route intraperitoneal; details: in vivo
Method in brief: (§2)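 Two-month-old nulligravid SWV females were mated overnight and checked for vaginal plugs the next morning; gestation onset was set at 10 p.m. the previous night. On gestation day 8.5, each dam received a single ip injection (0.55-2.7 mmol/kg range) or vehicle (25% aqueous Cremophor EL) at 10 μL/g body weight. Litters were scored for implants, resorptions, live and dead fetuses, and fetuses with neural tube defects.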

Mus musculus [4] = assay: Anticonvulsant activity in CF1 albino mouse assessed as inhibition of subcutaneous pentylenetetrazole-induced seizures at 300 mg/kg, ip after 4 hrs; format: functional, organism-based; parameters: dose 300 mg/kg
Method in brief: (§3)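 Adult male CF no. 1 albino mice (18-25 g) dosed ip with compound suspended in 0.5% methylcellulose (0.01 mL/g). Convulsant: pentylenetetrazol dissolved in 0.9% saline as a 0.85% solution for mice, given subcutaneously.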

[5] = Teratogenic effect in SWV mouse assessed as dead fetuses at 522 mg/kg, ip administered on morning of day 8 of gestation; details: in vivo, read-out: Ratio TD50/ED50
[6] = Teratogenic effect in SWV mouse assessed as dead fetuses at 91 mg/kg, ip administered on morning of day 8 of gestation; details: in vivo
Mus musculus [7] = assay: Anticonvulsant activity in CF1 albino mouse assessed as inhibition of subcutaneous pentylenetetrazole-induced seizures at 30 mg/kg, ip after 4 hrs; format: functional, organism-based; parameters: dose 30 mg/kg; method in brief: as §3
Mus musculus [8] = assay: Anticonvulsant activity in CF1 albino mouse assessed as inhibition of maximal electroshock-induced seizures at 300 mg/kg, ip after 0.5 hrs; format: functional, organism-based; parameters: dose 300 mg/kg; method in brief: as §1
Mus musculus [9] = assay: Teratogenic effect in SWV mouse assessed as resorptions at 156 mg/kg, ip administered on morning of day 8 of gestation; format: toxicity, organism-based; parameters: dose 156 mg/kg, route intraperitoneal; details: in vivo
Method in brief: (§4)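 SWV inbred mice: two-month-old nulligravid females mated overnight with males and checked for vaginal plugs next morning; gestation onset taken as 10 p.m. the previous night. On gestation day 8.5 each dam got one ip injection, 0.55–2.7 mmol/kg, in 25% aqueous Cremophor EL (vehicle controls dosed alike), 10 μL/g body weight. Litters and implants tallied; resorptions and live fetuses reported as counts with percentages.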

Mus musculus [10] = assay: Anticonvulsant activity in CF1 albino mouse assessed as inhibition of subcutaneous pentylenetetrazole-induced seizures at 100 mg/kg, ip after 0.5 hrs; format: functional, organism-based; parameters: dose 100 mg/kg; method in brief: as §3
Mus musculus [11] = assay: Neurotoxicity in CF1 albino mouse assessed as motor impairment at 100 mg/kg, ip after 0.5 hrs; format: toxicity, organism-based; parameters: dose 100 mg/kg, route intraperitoneal; details: in vivo
Rattus norvegicus [12] = assay: Neurotoxicity in Sprague-Dawley rat assessed as motor impairment at 30 mg/kg, po after 0.25 to 4 hrs; details: in vivo
Mus musculus [13] = assay: Anticonvulsant activity in CF1 albino mouse assessed as inhibition of subcutaneous pentylenetetrazole-induced seizures at 300 mg/kg, ip after 0.5 hrs; format: functional, organism-based; parameters: dose 300 mg/kg; method in brief: as §3
Mus musculus [14] = assay: Neurotoxicity in CF1 albino mouse assessed as motor impairment at 300 mg/kg, ip after 4 hrs; format: toxicity, organism-based; parameters: dose 300 mg/kg, route intraperitoneal; details: in vivo
Mus musculus [15] = assay: Anticonvulsant activity in CF1 albino mouse assessed as inhibition of subcutaneous pentylenetetrazole-induced seizures at 100 mg/kg, ip after 4 hrs; format: functional, organism-based; parameters: dose 100 mg/kg; method in brief: as §3
Mus musculus [16] = assay: Neurotoxicity in CF1 albino mouse assessed as motor impairment at 30 mg/kg, ip after 4 hrs; format: toxicity, organism-based; parameters: dose 30 mg/kg, route intraperitoneal; details: in vivo
Mus musculus [17] = assay: Teratogenic effect in SWV mouse assessed as resorptions at 310 mg/kg, ip administered on morning of day 8 of gestation; format: toxicity, organism-based; parameters: dose 310 mg/kg, route intraperitoneal; details: in vivo; method in brief: as §4
Mus musculus [18] = assay: Neurotoxicity in CF1 albino mouse assessed as motor impairment at 300 mg/kg, ip after 0.5 hrs; format: toxicity, organism-based; parameters: dose 300 mg/kg, route intraperitoneal; details: in vivo
Mus musculus [19] = assay: Anticonvulsant activity in CF1 albino mouse assessed as inhibition of maximal electroshock-induced seizures at 30 mg/kg, ip after 4 hrs; format: functional, organism-based; parameters: dose 30 mg/kg; method in brief: as §1
Mus musculus [20] = assay: Teratogenic effect in SWV mouse assessed as live fetuses at 310 mg/kg, ip administered on morning of day 8 of gestation; format: toxicity, organism-based; parameters: dose 310 mg/kg, route intraperitoneal; details: in vivo; method in brief: as §2
Mus musculus [21] = assay: Teratogenic effect in SWV mouse assessed as fetuses with neural tube deffects at 156 mg/kg, ip administered on morning of day 8 of gestation; format: toxicity, organism-based; parameters: dose 156 mg/kg, route intraperitoneal; details: in vivo; method in brief: as §2
Mus musculus [22] = assay: Anticonvulsant activity in CF1 albino mouse assessed as inhibition of subcutaneous pentylenetetrazole-induced seizures at 30 mg/kg, ip after 0.5 hrs; format: functional, organism-based; parameters: dose 30 mg/kg; method in brief: as §3
Mus musculus [23] = assay: Neurotoxicity in CF1 albino mouse assessed as motor impairment at 100 mg/kg, ip after 4 hrs; format: toxicity, organism-based; parameters: dose 100 mg/kg, route intraperitoneal; details: in vivo
Mus musculus [24] = assay: Teratogenic effect in SWV mouse assessed as live fetuses at 511 mg/kg, ip administered on morning of day 8 of gestation; format: toxicity, organism-based; parameters: dose 511 mg/kg, route intraperitoneal; details: in vivo; method in brief: as §4
Rattus norvegicus [25] = assay: Anticonvulsant activity in po dosed rat assessed as inhibition of maximal electroshock-induced seizures
Rattus norvegicus [26] = species on record: Rattus norvegicus; assay: Protective index, ratio of TD50 for rat to ED50 for maximal electroshock-induced rat seizure model
Mus musculus [27] = assay: Teratogenic effect in SWV mouse assessed as resorptions at 511 mg/kg, ip administered on morning of day 8 of gestation; format: toxicity, organism-based; parameters: dose 511 mg/kg, route intraperitoneal; details: in vivo; method in brief: as §4
Mus musculus [28] = assay: Teratogenic effect in SWV mouse assessed as live fetuses at 156 mg/kg, ip administered on morning of day 8 of gestation; format: toxicity, organism-based; parameters: dose 156 mg/kg, route intraperitoneal; details: in vivo; method in brief: as §2
Mus musculus [29] = assay: Anticonvulsant activity in CF1 albino mouse assessed as inhibition of maximal electroshock-induced seizures at 300 mg/kg, ip after 4 hrs; format: functional, organism-based; parameters: dose 300 mg/kg; method in brief: as §1
Mus musculus [30] = assay: Neurotoxicity in CF1 albino mouse assessed as motor impairment at 30 mg/kg, ip after 0.5 hrs; format: toxicity, organism-based; parameters: dose 30 mg/kg, route intraperitoneal; details: in vivo

CCCC(CC)C(=O)Nc1ccc(S(N)(=O)=O)cc1 (stereo not given)
Activity (Mus musculus [1]): inactive
Activity (Mus musculus [2]): inactive
Activity (Mus musculus [3]): 13.3%
Activity (Mus musculus [4]): inactive
selectivity ratio [5]: 43.1
ED50 [6]: 11.6 mg/kg
Activity (Mus musculus [7]): inactive
Activity (Mus musculus [8]): inactive
Activity (Mus musculus [9]): 15.7%
Activity (Mus musculus [10]): inactive
Activity (Mus musculus [11]): Non-toxic
Activity (Rattus norvegicus [12]): Non-toxic
Activity (Mus musculus [13]): inactive
Activity (Mus musculus [14]): Non-toxic
Activity (Mus musculus [15]): inactive
Activity (Mus musculus [16]): Non-toxic
Activity (Mus musculus [17]): 72%
Activity (Mus musculus [18]): Non-toxic
Activity (Mus musculus [19]): inactive
Activity (Mus musculus [20]): 28%
Activity (Mus musculus [21]): 1%
Activity (Mus musculus [22]): inactive
Activity (Mus musculus [23]): Non-toxic
Activity (Mus musculus [24]): 1.5%
ED50 (Rattus norvegicus [25]): 11.6 mg/kg
Ratio TD50/ED50 (Rattus norvegicus [26]): >43.1
Activity (Mus musculus [27]): 98.5%
Activity (Mus musculus [28]): 84.3%
Activity (Mus musculus [29]): Active
Activity (Mus musculus [30]): Non-toxic
